Measured values gathered from unrelated publications.
Protocols differ between the studies behind these lines.
Target: Casein kinase I isoform alpha (CSNK1A1, Homo sapiens, UniProt P48729)

O=c1[nH]c2ccccc2n1C1CCN(Cc2ccc(-c3[nH]c4cc5ncnc5cc4nc3-c3ccccc3)cc2)CC1  remaining signal (cell-free assay; 0.5 µM): 96%
Cn1cc(-c2cccc(N3CCc4c(sc5c4CC(C)(C)C5)C3=O)c2CO)cc(Nc2ccncn2)c1=O  inhibition (enzyme activity; inhibitor; 1 µM): 6%
COc1ncccc1-c1cnn2ccc(N3CCN(C(=O)OC(C)C)CC3)nc12  remaining binding (binding; competition with immobilised ligand; 1 µM): 100%
Nc1ncc(-c2nc(N3CCOCC3)nc(N3CCOCC3)n2)c(C(F)F)n1  remaining binding (binding; competition with immobilised ligand; 10 µM): 72%
N#CC1(c2ccccn2)CCN(Cc2cc(C(=O)O)c(=O)n3ccccc23)CC1  remaining binding (cell-free assay; competition with immobilised ligand; 1 µM): 100%
Cn1cc(-c2cc(F)cc(N3CCn4c(cc5c4CCCC5)C3=O)c2CO)cc(Nc2ccc(N3CCN(C4COC4)CC3)cn2)c1=O  inhibition (enzyme activity; inhibitor; 0.1 µM): 4%
Cc1nn(C)cc1-c1nc2c(N3CCN(Cc4ccc(Cl)cc4)CC3)c(Cl)cnc2[nH]1  remaining binding (binding; competition with immobilised ligand; 1 µM): 77%
Cn1cncc1[C@](O)(COc1ccc(C#N)cc1-c1ccc(OC(F)(F)F)cc1)c1ccc(C#N)cc1  remaining binding (cell-free assay; competition with immobilised ligand; 1 µM): 100%
